High-throughput results (PubChem)
Pf Dd2 inh – P. falciparum Dd2 growth inhibition; SYBR Green, 72 h; stronger effect = lower value; activity change, % at 10 µM; hit rate 2.3% among 94,000; in the data active = activity change below about -80%
T cruzi growth-1 – blocks T. cruzi growth in NIH3T3 culture; T. cruzi beta-gal in NIH3T3, GalScreen luminescence, 90 h; inhibition, % at 8.34 µM; hit rate 5.9% among 77,000;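 active = mean inhibition above about 93%, with at least 55% of replicates each passing it, limit read from the data, passing the limit was not always enough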
GASC1 inh – inhibitors of human demethylase GASC-1 KDM4C; GST-KDM4C 2-372, H3K9me3 peptide, LANCE TR-FRET; AID 720574; hit rate 0.15% among 96,000; Q9H3R0; inhibition, % at 12.5 µM;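 active = mean replicate inhibition above about 25%, with at least 55% of replicates also reaching it, limit read from the data, passing the limit was not always enough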
Target sequence (Q9H3R0 2-372 limits assumed): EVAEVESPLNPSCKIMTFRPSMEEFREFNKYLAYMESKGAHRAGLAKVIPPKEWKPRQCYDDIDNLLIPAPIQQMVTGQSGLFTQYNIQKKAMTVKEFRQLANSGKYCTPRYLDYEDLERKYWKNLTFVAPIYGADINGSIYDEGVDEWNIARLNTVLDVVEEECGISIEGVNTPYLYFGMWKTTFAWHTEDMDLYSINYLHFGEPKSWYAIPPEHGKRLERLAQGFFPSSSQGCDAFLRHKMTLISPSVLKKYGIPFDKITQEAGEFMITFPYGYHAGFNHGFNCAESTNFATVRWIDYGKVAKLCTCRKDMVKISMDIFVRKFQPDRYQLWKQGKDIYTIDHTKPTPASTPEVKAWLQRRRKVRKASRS
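Material: GST-tagged GASC-1 (JMJD2C) catalytic fragment, aa 2-372. Input: enzyme final amount 10 nM. Medium: HEPES buffer, pH 7.5, plus ascorbate. Reagent: H3K9me3 peptide substrate, Fe(II), 2-oxoglutarate. Doses: single dose. Times: reaction 30 min RT, detection step 1 h RT. Measured by: LANCE TR-FRET. Evaluation: Fall in 671/618 emission ratio as inhibition.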
IDH1 R132H inh – IDH1 R132H (human) inhibition; IDH1 R132H reductase, diaphorase/resazurin fluorescence, 60 min; AID 624101; inhibition, % at 10 µM; hit rate 0.18% among 70,000; O75874; in the data active = inhibition above about 34%
T cruzi growth-2 – blocks T. cruzi growth in NIH3T3 host cells. shares compounds with T cruzi growth-1. T. cruzi beta-gal in NIH3T3, GalScreen luminescence, 90 h. inhibition, % at 8.35 µM. hit rate 72% among 5,600. AID 651739;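 active = mean replicate inhibition above about 95% and at least 55% of replicates individually reaching it, limit read from the data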
T cruzi growth-3 – inhibitors of T. cruzi proliferation | shares compounds with T cruzi growth-1 | T. cruzi beta-gal in NIH3T3, GalScreen luminescence, 90 h | inhibition, % at 2.09 µM | hit rate 21% among 5,600 | AID 651740;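 active = mean inhibition above about 95%, with at least 55% of replicates also reaching it, limit read from the data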
3T3 cytotox – kills mouse NIH/3T3 fibroblasts; shares compounds with T cruzi growth-1; NIH/3T3 viability, CellTiter-Glo ATP luminescence, 90 h; cytotoxicity (signal decrease), % at 8.35 µM; hit rate 14% among 5,600;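 active = mean signal decrease across replicates above about 35% based on untreated-well scatter, with enough replicates individually passing, limit read from the data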
3T3 cytotox 2 – cytotoxicity in mouse NIH/3T3 fibroblasts; shares compounds with T cruzi growth-1; NIH/3T3 viability, CellTiter-Glo ATP luminescence, 90 h; inhibition, % at 24.9 µM; hit rate 56% among 5,600; AID 651744;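 active = mean loss of cell viability signal at or above a set limit, and enough replicates individually reaching it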
Hits are given with their value. A selection: hits, their analogues and other compounds. The true share with any hit is near 5.9%.

Results for Cc1noc(C)c1S(=O)(=O)N(C)C[C@H]1OCCCC[C@@H](C)Oc2ccc(NC(=O)Nc3cccc4ccccc34)cc2C(=O)N([C@@H](C)CO)C[C@H]1C ?
Pf Dd2 inh: inactive; T cruzi growth-1: 113; GASC1 inh: inactive; T cruzi growth-2: 102; T cruzi growth-3: inactive; 3T3 cytotox: inactive; 3T3 cytotox 2: inactive

What do the screens show for `C[C@H]1CCCCO[C@H](CN(C)S(=O)(=O)c2cccs2)[C@@H](C)CN([C@@H](C)CO)C(=O)c2cc(NS(=O)(=O)c3ccc(Cl)cc3)ccc2O1`?
Pf Dd2 inh: inactive; T cruzi growth-1: 103; GASC1 inh: inactive; T cruzi growth-2: 106; T cruzi growth-3: inactive; 3T3 cytotox: inactive; 3T3 cytotox 2: inactive

How did NS(=O)(=O)c1ccc(NC(=O)CSc2nnc(-c3ccccc3Cl)n2-c2ccccc2)cc1 do in these assays?
IDH1 R132H inh: inactive

How did C[C@@H]1CCCCO[C@@H](CN(C)Cc2ccncc2)[C@H](C)CN([C@H](C)CO)C(=O)c2cc(NS(C)(=O)=O)ccc2O1 do in these assays?
Pf Dd2 inh: inactive; T cruzi growth-1: 102; GASC1 inh: inactive; IDH1 R132H inh: inactive; T cruzi growth-2: inactive; T cruzi growth-3: inactive; 3T3 cytotox: inactive; 3T3 cytotox 2: inactive

How did COc1cc([N+](=O)[O-])ccc1NC(=O)CSc1nc(C)cc(-c2ccc(Cl)cc2)n1 do in these assays?
IDH1 R132H inh: inactive

Results for C[C@H](CO)N1C[C@H](C)[C@@H](CN(C)Cc2ccncc2)Oc2cc(C3=CCCCC3)ccc2S1(=O)=O ?
Pf Dd2 inh: inactive; T cruzi growth-1: 115; GASC1 inh: inactive; T cruzi growth-2: 103; T cruzi growth-3: 102; 3T3 cytotox: 52; 3T3 cytotox 2: 105

How did COc1cccc(NC(=O)N(C)C[C@H]2Oc3cc(-c4ccccc4F)ccc3S(=O)(=O)N([C@H](C)CO)C[C@H]2C)c1 do in these assays?
Pf Dd2 inh: inactive; T cruzi growth-1: 96; T cruzi growth-2: 110; T cruzi growth-3: inactive; 3T3 cytotox: inactive; 3T3 cytotox 2: inactive

How did Cc1cc(N(CC(=O)Nc2cccc([N+](=O)[O-])c2C)S(C)(=O)=O)ccc1Br do in these assays?
IDH1 R132H inh: inactive

Results for C[C@@H]1CCCCO[C@@H](CN(C)C(=O)Nc2ccc(C(F)(F)F)cc2)[C@H](C)CN([C@H](C)CO)C(=O)c2cc(NC(=O)Nc3cccc4ccccc34)ccc2O1 ?
Pf Dd2 inh: inactive; T cruzi growth-1: 99.9; GASC1 inh: inactive; IDH1 R132H inh: inactive; T cruzi growth-2: 107.1; T cruzi growth-3: 102.0; 3T3 cytotox: inactive; 3T3 cytotox 2: inactive

What do the screens show for `O=S(=O)(c1ccccc1)N1CCCCN2[C@@H](CO)[C@@H](c3ccc(C#Cc4cccnc4)cc3)[C@@H]2C1`?
Pf Dd2 inh: inactive; T cruzi growth-1: 113; GASC1 inh: inactive; T cruzi growth-2: 112; T cruzi growth-3: 107; 3T3 cytotox: inactive; 3T3 cytotox 2: 91

Results for CCCc1cc(=S)sc(N)n1 ?
IDH1 R132H inh: inactive

What do the screens show for `CCCC#Cc1ccc2c(c1)O[C@H](CN(C)C(=O)c1ccccc1F)[C@@H](C)CN([C@H](C)CO)S2(=O)=O`?
Pf Dd2 inh: inactive; T cruzi growth-1: 111; GASC1 inh: inactive; IDH1 R132H inh: inactive; T cruzi growth-2: 110; T cruzi growth-3: inactive; 3T3 cytotox: inactive; 3T3 cytotox 2: inactive

Results for Cc1ccc(S(=O)(=O)N(C)CC(=O)Nc2cc(Cl)ccc2Oc2ccccc2)cc1 ?
IDH1 R132H inh: inactive

What do the screens show for `C[C@@H]1CCCCO[C@@H](CN(C)C(=O)NC2CCCCC2)[C@H](C)CN([C@@H](C)CO)C(=O)c2cc(NS(=O)(=O)c3ccc(Cl)cc3)ccc2O1`?
Pf Dd2 inh: inactive; T cruzi growth-1: inactive; GASC1 inh: inactive; IDH1 R132H inh: inactive

Results for CN(C)C(=O)c1cccc(-c2ccc([C@H]3[C@H](CO)N4CCCCN(C(=O)C5CCC5)C[C@@H]34)cc2)c1 ?
Pf Dd2 inh: inactive; T cruzi growth-1: 102; GASC1 inh: inactive; T cruzi growth-2: 99; T cruzi growth-3: inconclusive; 3T3 cytotox: inactive; 3T3 cytotox 2: inactive

How did C[C@H]1CN([C@@H](C)CO)S(=O)(=O)c2ccc(-c3cccc(F)c3)cc2O[C@@H]1CN(C)C(=O)c1cccc(F)c1 do in these assays?
Pf Dd2 inh: inactive; T cruzi growth-1: inactive; GASC1 inh: inactive; IDH1 R132H inh: inactive

Results for C[C@H](O)C#Cc1ccc2c(c1)O[C@@H](CN(C)Cc1ccncc1)[C@@H](C)CN([C@H](C)CO)S2(=O)=O ?
Pf Dd2 inh: inactive; T cruzi growth-1: inactive; GASC1 inh: inactive

How did C[C@H](CO)N1C[C@H](C)[C@@H](CN(C)Cc2cccnc2)Oc2cc(-c3ccccc3F)ccc2S1(=O)=O do in these assays?
Pf Dd2 inh: inactive; T cruzi growth-1: inactive; GASC1 inh: inactive; IDH1 R132H inh: inactive

Results for COCC#Cc1ccc(CC[C@H]2O[C@H]3CC[C@H](CO)O[C@H]3C[C@H]2n2cc(C3CC3)nn2)cc1 ?
Pf Dd2 inh: inactive

How did COc1ccc2c3c([nH]c2c1)[C@@H](CO)N(Cc1cc(F)ccc1F)CC31CN(C(C)=O)C1 do in these assays?
Pf Dd2 inh: inactive; GASC1 inh: inactive

How did C[C@@H]1CN([C@@H](C)CO)S(=O)(=O)c2ccc(C#Cc3ccccc3)cc2O[C@@H]1CN(C)S(=O)(=O)c1ccccc1F do in these assays?
Pf Dd2 inh: inactive; T cruzi growth-1: 123; GASC1 inh: inactive; IDH1 R132H inh: inactive; T cruzi growth-2: 105; T cruzi growth-3: 109; 3T3 cytotox: inactive; 3T3 cytotox 2: 47

What do the screens show for `CO[C@H]1CN(C)C(=O)c2cc(NC(=O)NC(C)C)ccc2OC[C@@H](C)N(Cc2ccccn2)C[C@@H]1C`?
Pf Dd2 inh: inactive; T cruzi growth-1: inactive; GASC1 inh: inactive; IDH1 R132H inh: inactive

Results for O=C(NCC(F)(F)F)[C@H]1[C@H](CO)[C@H]2Cn3c(cccc3=O)[C@@H]1N2C(=O)C1CCC1 ?
Pf Dd2 inh: inactive; T cruzi growth-1: inactive; GASC1 inh: inactive

Results for CC=Cc1ccc2n(c1=O)C[C@H]1[C@H](CO)[C@@H](C(=O)NCC(F)(F)F)N(C(=O)c3cccnc3)[C@@H]21 (mixture of isomers) ?
T cruzi growth-1: active; GASC1 inh: inactive; T cruzi growth-2: inactive; T cruzi growth-3: inactive; 3T3 cytotox: inactive; 3T3 cytotox 2: inactive

Results for Cc1noc(C)c1S(=O)(=O)N(C)C[C@@H]1OCCCC[C@@H](C)Oc2ccc(NS(=O)(=O)c3ccc(Cl)cc3)cc2C(=O)N([C@@H](C)CO)C[C@H]1C ?
Pf Dd2 inh: inactive; T cruzi growth-1: inactive; GASC1 inh: inactive; IDH1 R132H inh: inactive

Results for CN(C)C(=O)[C@H]1[C@H](CO)[C@H]2Cn3c(ccc(-c4ccccc4)c3=O)[C@@H]1N2CC1CCCC1 ?
Pf Dd2 inh: inactive; T cruzi growth-1: inconclusive; GASC1 inh: inactive; T cruzi growth-2: inactive; T cruzi growth-3: inactive; 3T3 cytotox: inactive; 3T3 cytotox 2: inconclusive

What do the screens show for `COc1ccccc1S(=O)(=O)N(C)C[C@@H]1OCc2ccccc2-c2c(n(C)c3ccccc23)C(=O)N([C@@H](C)CO)C[C@H]1C`?
Pf Dd2 inh: inactive; T cruzi growth-1: inactive; GASC1 inh: inactive

What do the screens show for `COc1ccc(N(CC(=O)Nc2c(C)cc(C)cc2C)S(C)(=O)=O)cc1Cl`?
IDH1 R132H inh: inactive
